An excerpt weighted towards active compounds, which were near 3.6% of everything screened.
Yeast life ext – yeast lifespan extension; S. cerevisiae growth with nicotinamide, OD615; deaD strain in restrictive glucose medium; inhibition of the nicotinamide effect, % at 10 µM; hit rate 0.68% among 130,000; AID 775;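 active = inhibition above a set limit, placed 3 SD over the median of all compounds, cut at about 26% in these data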
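assay system = DeaD-strain S. cerevisiae | buffer or medium = restrictive glucose medium | reagent = 1.5 mM nicotinamide | compound = 10 µM single point, 0.25% DMSO | incubation = 48 h compound exposure at 30 °C, humidified | signal = OD615 measurement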
Measles CPE – protection of cells from measles virus; protection (pct of control), % at 4 µM; hit rate 1.5% among 140,000; Measles virus-infected cells, CPE protection, absorbance; in the data active = protection mostly above about 24%, no sharp cut-off; inactive = mostly below about 26%
RAM inhibit – yeast RAM network inhibition; S. cerevisiae dse1pr::URA3 reporter, 5-FOA growth OD615, 2 d; analog-sensitive cbk1-as2 kinase mutant strain; inhibition, % at 50 µM; hit rate 1.8% among 190,000;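 active = inhibition above a set limit, 3 SD over mean compound inhibition, cut at about 8.4% in these data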;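 note: inhibition rescues growth on 5-FOA so higher OD means more RAM inhibition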
Yeast growth inh – reduces growth of yeast BB579 in restrictive medium; AID 804; hit rate 0.51% among 140,000; inhibition, % at 10 µM; S. cerevisiae BB579 growth, OD615, 48 h;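 active = inhibition above a set limit, 3 SD over the mean compound inhibition, cut at about 44% in these data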
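System: Saccharomyces cerevisiae DeaD strain BB579, replicative lifespan model yeast. Buffer or medium: restrictive glucose-based CSMM-D medium. Doses: one dose, 10 µM compound with 0.25% DMSO. Timing: 4 h preincubation and 48 h exposure at 30 °C. Detection: turbidity as optical density at 615 nm. Benchmarks: amphotericin B 10 µg/mL, positive.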
Numbers stand for hits; . = inactive; / = no result shown.

SMILES	Yeast life ext	Measles CPE	RAM inhibit	Yeast growth inh
Clc1ccccc1N/N=C/c1ccc2c(c1)OCO2	.	.	.	90
Cc1ccc(C(=O)CSC2=C(C#N)C(c3ccco3)C3=C(CC(C)(C)CC3=O)N2)cc1 (configuration not stated)	.	.	.	.
CCN(CC)S(=O)(=O)c1ccc(-n2cnnn2)c(C)c1	.	48.4	.	.
Cn1c(=O)c(=O)n(C)c2cc(S(=O)(=O)N3CCN(Cc4ccccc4)CC3)ccc21	87.9	.	.	.
COc1ccc(OCCC(=O)OCc2c(C)noc2C)cc1	.	35	.	.
O=C(Nc1ccc2c(c1)OCO2)C1CCCN1C(=O)NCc1ccccc1 (configuration not stated)	57.0	.	.	.
Cc1c(N/C=C/C(=O)c2ccc(Cl)cc2)c(=O)n(-c2ccccc2)n1C	.	.	.	.
COc1cccc(COCC(O)Cn2cnc3cc(C)c(C)cc32)c1 (configuration not stated)	/	/	.	/
Cc1ccccc1Cc1c(C)nc2nc(SCC(=O)NCc3ccco3)nn2c1C	.	.	.	.
Nc1nsc2ccccc12	.	.	.	46
C=CC(c1ccccc1)C(C(=O)c1ccccc1)N(C)C (configuration not stated)	/	/	.	/
COc1ccc2c(c1OC)C(=O)OC2C1c2c(cc3c(c2OC)OCO3)CCN1C (configuration not stated)	.	.	.	.
COCCNC(=O)c1c(N)n(-c2cccc(C)c2)c2nc3ccccc3nc12	.	.	10.0	.
COc1cccc(CNC(=O)Cc2ccc(-n3c(=O)[nH]c4ccccc4c3=O)cc2)c1	.	.	9.0	.
Cc1nnc2c(Oc3ccccc3)nc3ccccc3n12	.	.	.	.
CCCC[n+]1c(-c2ccc(Cl)cc2Cl)csc1Nc1ccccc1	32.5	.	.	.
COc1cc(S(=O)(=O)N2CCCCC2)ccc1NC=O	.	.	.	.
CC(=O)c1sc(N/N=C2\CC3CC2C(C)C3(C)C)nc1C (configuration not stated)	/	/	.	/
CC(=O)N1CC(=O)N=C1SCC(=O)Nc1nc(C)c(-c2ccccc2)s1	/	/	.	/
COc1ccc(-c2noc(CCC(=O)Nc3cccc(C)c3)n2)cc1	.	.	.	.
Cc1cc(NC(=O)CSc2nc3cc(Cl)ccc3s2)no1	.	.	.	.
C=CCC1(N(C(C)=O)c2ccccc2C)CCCCC1	/	/	.	/
O=C(COC(=O)/C=C/c1ccccc1)Nc1cccc(Oc2ccccc2)c1	.	.	8.9	.
Cc1ccc(OCCNC(=O)c2cc(C(=O)NCCOc3ccc(C)cc3)cc([N+](=O)[O-])c2)cc1	.	.	8.9	.
Cc1ccc(C(=O)Nc2ccc3nc(C)sc3c2)s1	.	60	.	.
SMILES	Yeast life ext	Measles CPE	RAM inhibit	Yeast growth inh
COc1cc(/C=N/NC(=O)c2cccs2)ccc1OCc1ccccc1	.	.	.	.
C#CCOC(=O)C[N+](C)(C)CC#Cc1ccccc1	/	/	.	/
COc1cnc(-c2ccccc2)nc1Oc1ccccc1C	.	.	.	.
CC(=O)NC(CCS(C)(=O)=O)C(=O)Nc1cccc(C)c1 (configuration not stated)	.	.	.	.
COc1cccc(CC(=O)Nc2ccc3nc(C)sc3c2)c1	.	.	.	79
C/C(N)=C(/C#N)C(=O)COC(=O)CCCNC(=O)c1ccc(Cl)cc1	/	/	.	/
O=C(COC(=O)c1ccncc1)Nc1ccccc1	/	/	.	/
CC(C)c1ccc(-c2c(C#N)c(N)nc(SCC(=O)N3CCCCC3)c2C#N)cc1	.	33.1	.	.
COc1cccc(N/C(SCc2cccc([N+](=O)[O-])c2)=C(/C#N)C(N)=O)c1	/	/	8.5	/
Cc1cc(C(=O)N/N=C/C=C/c2ccc3c(c2)OCO3)n[nH]1	.	24.7	.	.
O=C(Nc1ccccc1)c1cccc(S(=O)(=O)N2CCCCC2)c1	.	.	.	.
CCOc1cccc(C(=O)Nc2ccc3oc(Cc4ccc(Cl)cc4)nc3c2)c1	.	33.1	10.6	.
Oc1c(Br)cc(Cl)cc1C=Nc1ccccc1Br	.	.	.	64.8
c1ccc(-c2nc3c([nH]2)CCc2nonc2-3)cc1	/	/	.	/
C/C(=N/NC(=O)Cc1cccs1)c1ccco1	.	.	.	.
CCOc1ccc(N2C(=O)/C(=C/c3ccccc3)N=C2SC)cc1	/	/	.	/
CCCOc1ccc(OCCn2nc(C(=O)O)c3ccccc3c2=O)cc1	/	/	9.6	/
CSc1nc(-c2ccc(F)cc2)cc(=O)[nH]1	.	.	.	.
CCC1SC2=NC(C)=C(C(=O)OCC(C)C)C(/C=C/c3ccccc3OC)N2C1=O (configuration not stated)	.	.	.	.
CCCNC(=O)CSC1=N/C(=C/c2ccc(F)cc2)C(=O)N1CC	.	.	.	.
Cc1cc(SCC(=O)Nc2cccc(S(=O)(=O)NC3=NCCCCC3)c2)c(C)cc1Br	.	27.6	.	.
O=C(O)c1ccc(SCc2cnc(Cl)s2)cc1	.	.	.	97.2
Cc1nnsc1C(=O)N/N=C/c1ccc(OC(F)(F)F)cc1	/	/	.	/
Cc1cccc(NC(=O)N2CCN(Cc3ccc4c(c3)OCO4)CC2)c1C	/	/	.	/
CCCC(=O)Nc1ccc(C(=O)Nc2ccc([N+](=O)[O-])cc2OC)cc1	/	/	.	/
SMILES	Yeast life ext	Measles CPE	RAM inhibit	Yeast growth inh
Cc1cccc(C)c1N1CCN(C(=O)Cn2cncn2)CC1	/	/	.	/
CC(C)(C)n1nnnc1C(c1cccc(C(F)(F)F)c1)N1CCOCC1 (configuration not stated)	.	27.4	.	.
O=C(CSc1nnc(-c2ccc(F)cc2)c2ccccc12)Nc1ccccc1	.	.	.	.
c1ccc2c(-c3cn4ccccc4n3)c[nH]c2c1	/	/	.	/
CC(CCc1ccccc1)NC(=O)CCNC(=O)Cn1ccc2ccccc2c1=O (configuration not stated)	/	/	.	/
O=C(O)CSc1nnc(-c2ccccc2)o1	.	33	.	.
COc1ccc(C(=O)c2cc(C(C)=O)c(Nc3ccccc3)s2)cc1	.	.	9.1	.
Cc1nc2ccccc2c2c1C(=O)N(C)C2=O	.	.	.	66
CCc1nn(-c2ccccc2)c2c1-c1cc(OC)c(OC)cc1C1(N2)C(=O)Nc2ccccc21 (configuration not stated)	.	.	.	.
CCOc1ccc(C(=O)NCC(=O)OCC(=O)Nc2ccc(C)c(S(=O)(=O)N(C)C)c2)cc1	/	/	.	/
COc1ccc(CCNC(=O)C2CCN(S(=O)(=O)c3cccc4nsnc34)CC2)cc1OC	.	.	.	.
O=C(C1=C[C@@H](c2ccc(C(F)(F)F)cc2)C[C@@H](OCc2ccc(CO)cc2)O1)N1CCOCC1	/	/	9.0	/
CCN1C(=O)N[C@H](c2ccc(Br)cc2)C(C(C)=O)=C1C	40	.	.	.
Cc1ccc(NC(=O)CCC(=O)OCC(=O)c2ccc(-c3ccccc3)cc2)cc1	.	.	.	.
Cc1cc([N+](=O)[O-])c2[nH]c(C(=O)N/N=C/c3ccccc3C(=O)O)c(-c3ccccc3)c2c1	.	.	8.7	.
C=CCn1c(-c2ccccc2[N+](=O)[O-])n[nH]c1=S	/	/	.	/
